Data taken from ChEMBL document CHEMBL1123619, “Isothiourea derivatives of 6-phenyl-2,3,5,6-tetrahydroimidazo[2,1-b]thiazole with broad-spectrum anthelmintic activity” (J Med Chem, 1987).
Calls of active or inactive are those of the source. The calls are words filed in the database; no cut-off is given here.

Columns and labels:
[1] = system: Mus musculus; test: Nematocidal activity against Nematospiroides dubius induced necropsy in mouse, after oral administration of 100 mg/kg; type: functional
Procedure, shortened: (§1)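 Seven-week-old female LACA mice infected orally with 100 N. dubius L3 larvae; single gavage dose given at day 10 of infection, groups of four mice; necropsy 4 days later; percent activity from worm burdens of treated versus untreated groups.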

[2] = system: Heligmosomoides polygyrus; test: Nematocidal activity against Nematospiroides dubius induced necropsy in mouse, oral administration 200 mg/kg; type: functional; procedure, shortened: as §1
[3] = system: Fasciola hepatica; test: Anthelmintic activity against adult liver fluke (Fasciola hepatica) in sheep following 30 mg/kg p.o.; type: functional; conditions: route oral
Procedure, shortened: (§2)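 Sheep dosed with a single oral dose. Fecal fluke egg output monitored after treatment. Animals necropsied only if the fecal egg count fell. Postmortem Fasciola hepatica burdens compared with untreated control sheep (mean of 10 controls). Single animals per test unless otherwise indicated, with group size given in parentheses. I denotes no effect on fecal fluke egg output.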

[4] = system: Ovis aries; test: Anthelmintic activity against adult liver fluke (Fasciola hepatica) in sheep, after peroral administration of 30 mg/kg; I means no effect on sheep fecal fluke egg output; type: functional, organism-based; parameters: dose 30 mg/kg; conditions: at 30 mg/kg; procedure, shortened: as §2
[5] = system: Ovis aries; test: Anthelmintic activity against adult liver fluke (Fasciola hepatica) in sheep, after peroral administration of 20 mg/kg was determined; type: functional; conditions: route oral; procedure, shortened: as §2
[6] = system: Mus musculus; test: Nematocidal activity against Nematospiroides dubius induced necropsy in mouse, after oral administration of 50 mg/kg of the compound; type: functional; procedure, shortened: as §1
[7] = system: Ovis aries; test: Anthelmintic activity against adult liver fluke (Fasciola hepatica) in sheep, after peroral administration of 15 mg/kg was determined; type: functional; conditions: route oral; procedure, shortened: as §2
[8] = system: Ovis aries; test: Anthelmintic activity against adult liver fluke (Fasciola hepatica) in 2 sheep, after peroral administration of 30 mg/kg was determined.; type: functional; conditions: route oral; procedure, shortened: as §2
[9] = system: Mus musculus; test: Nematocidal activity against Nematospiroides dubius induced necropsy in mouse, after oral administration of 25 mg/kg of the compound; type: functional; procedure, shortened: as §1
[10] = system: Ovis aries; test: Anthelmintic activity against adult liver fluke (Fasciola hepatica) in sheep, after peroral administration of 10 mg/kg was determined; type: functional; conditions: route oral; procedure, shortened: as §2
[11] = system: Ovis aries; test: Anthelmintic activity against adult liver fluke (Fasciola hepatica) in sheep, after peroral administration of 5 mg/kg was determined; type: functional; conditions: route oral; procedure, shortened: as §2
[12] = system: Mus musculus; test: Nematocidal activity against Nematospiroides dubius induced necropsy in mouse, after oral administration of 12.5 mg/kg of the compound; type: functional
Procedure, shortened: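 Female LACA mice (7 weeks) infected orally with 100 N. dubius L3 larvae; single oral dose as solution in PEG 400 on infection day 10, four mice per group; necropsied 4 days later; percent activity by comparing treated and untreated worm burdens.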

[13] = system: Ovis aries; test: Anthelmintic activity against adult liver fluke (Fasciola hepatica) in sheep, after peroral administration of 7.5 mg/kg was determined; type: functional; conditions: route oral; procedure, shortened: as §2
[14] = system: Ovis aries; test: Anthelmintic activity against adult liver fluke (Fasciola hepatica) in sheep, after peroral administration of 30 mg/kg was determined; I means no effect on sheep fecal fluke egg output; type: functional, organism-based; parameters: dose 30 mg/kg; conditions: at 30 mg/kg; procedure, shortened: as §2
[15] = system: Ovis aries; test: Anthelmintic activity against adult fecal fluke egg output in sheep, after peroral administration of 30 mg/kg; I means no effect on sheep fecal fluke egg output; type: functional, organism-based; parameters: dose 30 mg/kg; conditions: at 30 mg/kg; procedure, shortened: as §2
[16] = system: Ovis aries; test: Anthelmintic activity against adult liver fluke (Fasciola hepatica) in 2 sheep, after peroral administration of 30 mg/kg was determined. Value in parentheses indicate number of animals used; type: functional; conditions: route oral; procedure, shortened: as §2
[17] = system: Ovis aries; test: Anthelmintic activity against adult liver fluke (Fasciola hepatica) in sheep, after peroral administration of 30 mg/kg was determined. Value in parentheses indicate number of animals used; type: functional; conditions: route oral; procedure, shortened: as §2
[18] = system: Mus musculus; test: Nematocidal activity against Nematospiroides dubius induced necropsy in mouse, after oral administration of 100 mg/kg of the compound; type: functional; procedure, shortened: as §1
[19] = system: Ovis aries; test: Anthelmintic activity against adult liver fluke (Fasciola hepatica) in sheep, after peroral administration of 20 mg/kg was determined; I means no effect on sheep fecal fluke egg output; type: functional, organism-based; parameters: dose 20 mg/kg; conditions: at 20 mg/kg; procedure, shortened: as §2
[20] = system: Ovis aries; test: Anthelmintic activity against adult liver fluke (Fasciola hepatica) in 3 sheep, after peroral administration of 30 mg/kg was determined. Value in parentheses indicate number of animals used; type: functional; conditions: route oral; procedure, shortened: as §2
[21] = system: Ovis aries; test: Anthelmintic activity against adult liver fluke (Fasciola hepatica) in sheep, after peroral administration of 20 mg/kg; I means no effect on sheep fecal fluke egg output; type: functional, organism-based; parameters: dose 20 mg/kg; conditions: at 20 mg/kg; procedure, shortened: as §2
[22] = system: Mus musculus; test: Nematocidal against Nematospiroides dubius in mouse was determined at 5 mg/kg peroral dose of compound; type: functional; conditions: route oral; procedure, shortened: as §1
[23] = system: Mus musculus; test: Nematocidal against Nematospiroides dubius in mouse was determined at 1 mg/kg peroral dose of compound; type: functional; conditions: route oral; procedure, shortened: as §1
[24] = system: Mus musculus; test: Nematocidal against Nematospiroides dubius in mouse was determined at 0.5 mg/kg peroral dose of compound; type: functional; conditions: route oral; procedure, shortened: as §1
[25] = system: Mus musculus; test: Nematocidal against Nematospiroides dubius in mouse was determined at 50 mg/kg peroral dose of compound; all animals died at this dose; type: functional, organism-based; parameters: dose 50 mg/kg; procedure, shortened: as §1
[26] = system: Ovis aries; test: Toxic activity expressed as the percentage against liver fluke in the sheep at 15 mg/kg peroral administration of dose; type: ADME, organism-based; parameters: dose 15 mg/kg, route oral; conditions: in vivo, po
Procedure, shortened: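 Fasciola hepatica in sheep, controlled test; animals necropsied only when fecal egg count fell; postmortem fluke burdens compared with untreated control sheep (10 controls).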

[27] = system: Ovis aries; test: Toxic activity expressed as the percentage against liver fluke in the sheep at 30 mg/kg peroral administration of dose; lethal; type: ADME, organism-based; parameters: dose 30 mg/kg, route oral; conditions: in vivo, po

SMILES | Reduction [1] [%] | Reduction [2] [%] | Activity [3] [%] | other results
CS/C(=N\c1cccc(C2CN3CCSC3=N2)c1)Nc1ccc(F)cc1 (stereo not given) | 0 | 100 | 60 | –
CCCCCCN/C(=N/c1cccc(C2CN3CCSC3=N2)c1)SC (stereo not given) | – | 52 | – | Activity [4]: inactive
CS/C(=N\c1cccc(C2CN3CCSC3=N2)c1)Nc1ccc(S(C)(=O)=O)cc1 (stereo not given) | 94 | 100 | – | Activity [5]: 89%; Reduction [6]: 41%; Activity [7]: 74%; Activity [8]: 100%
CS/C(=N\c1cccc([C@H]2CN3CCSC3=N2)c1)Nc1ccc(C#N)cc1 | 100 | 100 | – | Reduction [9]: 99.9%; Reduction [6]: 100%; Activity [10]: 100%; Activity [11]: 85%; Reduction [12]: 66%; Activity [13]: 91%
CS/C(=N\c1ccccc1)N(C)c1cccc(C2CN3CCSC3=N2)c1 (stereo not given) | – | 0 | – | Activity [14]: inactive
CCCS/C(=N\c1cccc(C2CN3CCSC3=N2)c1)Nc1ccccc1 (stereo not given) | – | 64 | – | Activity [15]: inactive
CS/C(=N\c1cccc(C2CN3CCSC3=N2)c1)Nc1ccc(SC)cc1 (stereo not given) | 30 | 95 | – | Activity [5]: 80%; Activity [16]: 100%; Activity [7]: 71%
c1ccc(CS/C(=N\c2cccc(C3CN4CCSC4=N3)c2)Nc2ccccc2)cc1 (stereo not given) | – | 0 | – | Activity [14]: inactive
CS/C(=N\c1cccc(C2CN3CCSC3=N2)c1)Nc1ccccc1Cl (stereo not given) | – | 23 | – | Activity [4]: inactive
CS/C(=N\c1cccc(C2CN3CCSC3=N2)c1)Nc1ccc([N+](=O)[O-])cc1 (stereo not given) | 100 | 100 | – | Activity [5]: 85%; Reduction [6]: 95%; Activity [17]: 94%
CS/C(=N\c1cccc(C2CN3CCSC3=N2)c1)Nc1ccccc1 (stereo not given) | – | 99 | – | Activity [6]: 0%; Activity [18]: 38%; Activity [8]: 94%
CS/C(=N\c1cccc(C2CN3CCSC3=N2)c1)Nc1ccc([S+](C)[O-])cc1 (stereo not given) | 33 | 97 | 100 | Activity [5]: 66%; Activity [7]: 14%
CC(C)S/C(=N\c1cccc(C2CN3CCSC3=N2)c1)Nc1ccccc1 (stereo not given) | – | 0 | – | Activity [14]: inactive
CCCCS/C(=N\c1cccc(C2CN3CCSC3=N2)c1)Nc1ccccc1 (stereo not given) | – | 0 | – | Activity [14]: inactive
CS/C(=N\c1cccc(C2CN3CCSC3=N2)c1)Nc1ccc(Cl)c(Cl)c1 (stereo not given) | 0 | 0 | 63 | –
CS/C(=N\c1cccc(C2CN3CCSC3=N2)c1)NC1CCCCC1 (stereo not given) | – | 15 | – | Activity [4]: inactive
CS/C(=N\c1cccc(C2CN3CCSC3=N2)c1)Nc1cccc(F)c1 (stereo not given) | 100 | 100 | 66 | Reduction [6]: 64%

SMILES | Reduction [1] [%] | Reduction [2] [%] | Activity [3] [%] | other results
CS/C(=N\c1cccc(C2CN3CCSC3=N2)c1)Nc1ccc(C)cc1 (stereo not given) | – | 0 | 91 | –
CS/C(=N\c1cccc(C2CN3CCSC3=N2)c1)Nc1ccc(Br)cc1 (stereo not given) | 0 | 73 | 94 | Activity [5]: 100%
CCOC(=O)c1ccc(N/C(=N/c2cccc(C3CN4CCSC4=N3)c2)SC)cc1 (stereo not given) | – | 74 | 97 | Activity [19]: inactive
CS/C(=N\c1cccc(C2CN3CCSC3=N2)c1)Nc1ccc(C(F)(F)F)cc1 (stereo not given) | – | 74 | 100 | Activity [7]: 100%
CS/C(=N\c1cccc(C2CN3CCSC3=N2)c1)Nc1ccccc1C#N (stereo not given) | – | 0 | – | Activity [14]: inactive
CS/C(=N\c1cccc(C2CN3CCSC3=N2)c1)Nc1cccc([N+](=O)[O-])c1 (stereo not given) | 95 | 95 | 91 | Activity [7]: 100%
CS/C(=N\c1cccc(C2CN3CCSC3=N2)c1)Nc1cccc(C#N)c1 (stereo not given) | 54 | 100 | – | Activity [5]: 100%; Activity [7]: 63%; Activity [20]: 100%
CS/C(=N\c1cccc(C2CN3CCSC3=N2)c1)Nc1cccc(Cl)c1 (stereo not given) | 87 | 99 | 91 | Activity [21]: inactive
COc1ccc(N/C(=N/c2cccc(C3CN4CCSC4=N3)c2)SC)cc1 (stereo not given) | – | 0 | – | Activity [4]: inactive
CCS/C(=N\c1cccc(C2CN3CCSC3=N2)c1)Nc1ccccc1 (stereo not given) | – | 92 | 97 | Activity [21]: inactive
CS/C(=N\c1cccc(C2CN3CCSC3=N2)c1)Nc1ccc(C)c(C)c1 (stereo not given) | – | 0 | 85 | –
CCCCCCCCS/C(=N\c1cccc(C2CN3CCSC3=N2)c1)Nc1ccccc1 (stereo not given) | – | 0 | – | Activity [14]: inactive
c1ccc(C2CN3CCSC3=N2)cc1 (stereo not given) [TETRAMISOLE] | – | – | – | Reduction [22]: 57%; Reduction [23]: 43%
CS/C(=N\c1cccc(C2CN3CCSC3=N2)c1)Nc1ccc(C(C)=O)cc1 (stereo not given) | 93 | 100 | 100 | Activity [7]: 100%
CS/C(=N\c1cccc(C2CN3CCSC3=N2)c1)Nc1cccc(Br)c1 (stereo not given) | 56 | 79 | 100 | Activity [5]: 100%; Activity [7]: 77%
CS/C(=N\c1cccc(C2CN3CCSC3=N2)c1)Nc1ccc(Cl)cc1 (stereo not given) | 0 | 88 | 100 | –
Nc1cccc(C2CN3CCSC3=N2)c1 (stereo not given) | – | – | – | Reduction [24]: 43%; Reduction [25]: all animals died at this dose; Activity [26]: 0%; Reduction [22]: 100%; Activity [27]: lethal; Reduction [23]: 99%
